Among the data in ChEMBL document CHEMBL1157100, “The alkyl-connected 2-amino-6-vinylpurine (AVP) crosslinking agent for improved selectivity to the cytosine base in RNA” (Bioorg Med Chem, 2010) are Tm and Activity values, retold here.

What all share (type): nucleic-acid assay
The subject of assay [1] is Nucleic Acid. Put plainly: Binding affinity to r-(CGCUGGGCGUUAAUCAAAGAGGCGAAC)-RNA assessed as melting temperature at 1.5 uM by UV-visible spectrophotometry. In outline: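 Each strand at 1.5 µM: ODN plus complementary 27-mer RNA in 100 mM NaCl, 50 mM MES pH 5. Samples were heated at 85 °C for 10 min and cooled slowly. Melting curves were recorded at 260 nm while warming 20 to 80 °C at 1.0 °C/min to obtain Tm.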

Assay [2] relates to Nucleic Acid. As to the kind of experiment: Binding affinity to FAM-tagged d-(GAAAYAAGAGGAAAGA)-DNA assessed as crosslinking at 10 uM by alkylation method. In outline:
(§1)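 Reactive ODN at 10 µM with 1 µM FAM-labeled target DNA or RNA in 100 mM NaCl, 50 mM MES pH 5 plus RNase OUT, mixed at 0 °C and then incubated at 37 °C. Reactions were stopped at set times with formamide/EDTA/bromophenol blue buffer. Products were resolved on 15% denaturing polyacrylamide gel with 7 M urea, and FAM band intensities were quantified to give crosslinking yield.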

For assay [3], the system named is Nucleic Acid. Put plainly: Binding affinity to FAM-tagged r-(GAAAYAAGAGGAAAGA)-RNA assessed as crosslinking at 10 uM by alkylation method. The method in brief:
as §1

SMILES strings stand for the structures. Activity calls are given as the source filed them. The calls are words filed in the database; no cut-off is given here.

As for `Cc1cn([C@H]2C[C@H](OP(=O)(O)OC[C@H]3O[C@@H](n4cc(C)c(=O)[nH]c4=O)C[C@@H]3OP(=O)(O)OC[C@H]3O[C@@H](n4ccc(N)nc4=O)[C@H](O)[C@@H]3OP(=O)(O)OC[C@H]3O[C@@H](n4cnc5c(=O)[nH]c(N)nc54)[C@H](O)[C@@H]3OP(=O)(O)OC[C@H]3O[C@@H](n4ccc(N)nc4=O)[C@H](O)[C@@H]3OP(=O)(O)OC[C@H]3O[C@@H](n4ccc(N)nc4=O)[C@H](O)[C@@H]3OP(=O)(O)OC[C@H]3O[C@@H](n4cc(C)c(=O)[nH]c4=O)C[C@@H]3OP(=O)(O)OC[C@H]3O[C@@H](n4ccc(N)nc4=O)[C@H](O)[C@@H]3OP(=O)(O)OC[C@H]3O[C@@H](n4cc(C)c(=O)[nH]c4=O)C[C@@H]3OP(=O)(O)OC[C@H]3O[C@@H](n4cc(C)c(=O)[nH]c4=O)C[C@@H]3OP(=O)(O)OC[C@H]3O[C@@H](n4cc(C)c(=O)[nH]c4=O)C[C@@H]3OP(=O)(O)OC[C@H]3O[C@@H](n4cnc5c(=O)[nH]c(N)nc54)[C@H](O)[C@@H]3OP(=O)(O)OC[C@H]3O[C@@H](n4cnc5c(N)ncnc54)[C@H](O)[C@@H]3OP(=O)(O)OC[C@H]3O[C@@H](n4cc(C)c(=O)[nH]c4=O)C[C@@H]3OP(=O)(O)OC[C@H]3O[C@@H](n4cc(C)c(=O)[nH]c4=O)C[C@@H]3OP(=O)(O)OC[C@H]3O[C@@H](n4cnc5c(N)ncnc54)[C@H](O)[C@@H]3OP(=O)(O)OC[C@H]3O[C@@H](n4cnc5c(N)ncnc54)[C@H](O)[C@@H]3OP(=O)(O)OC[C@H]3O[C@@H](n4ccc(N)nc4=O)[C@H](O)[C@@H]3OP(=O)(O)OC[C@H]3O[C@@H](n4cnc5c(=O)[nH]c(N)nc54)[C@H](O)[C@@H]3OP(=O)(O)OC[C@H]3O[C@@H](n4ccc(N)nc4=O)[C@H](O)[C@@H]3OP(=O)(O)OC[C@H]3O[C@@H](n4ccc(N)nc4=O)[C@H](O)[C@@H]3OP(=O)(O)O)[C@@H](CO)O2)c(=O)[nH]c1=O`, the Tm in the assay with Nucleic Acid [1] was 55.8 °C.

With `CSCCc1nc(N)nc2c1ncn2[C@H]1C[C@H](OP(=O)(O)OC[C@H]2O[C@@H](n3cc(C)c(=O)[nH]c3=O)C[C@@H]2OP(=O)(O)OC[C@H]2O[C@@H](n3cc(C)c(=O)[nH]c3=O)C[C@@H]2OP(=O)(O)OC[C@H]2O[C@@H](n3ccc(N)nc3=O)[C@H](O)[C@@H]2OP(=O)(O)OC[C@H]2O[C@@H](n3cc(C)c(=O)[nH]c3=O)C[C@@H]2OP(=O)(O)OC[C@H]2O[C@@H](n3ccc(N)nc3=O)[C@H](O)[C@@H]2OP(=O)(O)OC[C@H]2O[C@@H](n3ccc(N)nc3=O)[C@H](O)[C@@H]2OP(=O)(O)OC[C@H]2O[C@@H](n3cc(C)c(=O)[nH]c3=O)C[C@@H]2OP(=O)(O)OC[C@H]2O[C@@H](n3cc(C)c(=O)[nH]c3=O)C[C@@H]2OP(=O)(O)OC[C@H]2O[C@@H](n3cc(C)c(=O)[nH]c3=O)C[C@@H]2OP(=O)(O)OC[C@H]2O[C@@H](n3ccc(N)nc3=O)[C@H](O)[C@@H]2OP(=O)(O)OC[C@H]2O[C@@H](n3cc(C)c(=O)[nH]c3=O)C[C@@H]2OP(=O)(O)O)[C@@H](COP(=O)(O)O[C@H]2C[C@H](n3cc(C)c(=O)[nH]c3=O)O[C@@H]2COP(=O)(O)O[C@H]2C[C@H](n3cc(C)c(=O)[nH]c3=O)O[C@@H]2COP(=O)(O)O[C@H]2C[C@H](n3cc(C)c(=O)[nH]c3=O)O[C@@H]2COP(=O)(O)O[C@H]2[C@@H](O)[C@H](n3ccc(N)nc3=O)O[C@@H]2CO)O1`, the result in the assay on Nucleic Acid [2] and in the assay with Nucleic Acid [3] was inactive.

For `CSCCc1nc(N)nc2c1ncn2CCCC[C@H]1C[C@H](OP(=O)(O)OC[C@H]2O[C@@H](n3cc(C)c(=O)[nH]c3=O)C[C@@H]2OP(=O)(O)OC[C@H]2O[C@@H](n3cc(C)c(=O)[nH]c3=O)C[C@@H]2OP(=O)(O)OC[C@H]2O[C@@H](n3ccc(N)nc3=O)[C@H](O)[C@@H]2OP(=O)(O)OC[C@H]2O[C@@H](n3cc(C)c(=O)[nH]c3=O)C[C@@H]2OP(=O)(O)OC[C@H]2O[C@@H](n3ccc(N)nc3=O)[C@H](O)[C@@H]2OP(=O)(O)OC[C@H]2O[C@@H](n3ccc(N)nc3=O)[C@H](O)[C@@H]2OP(=O)(O)OC[C@H]2O[C@@H](n3cc(C)c(=O)[nH]c3=O)C[C@@H]2OP(=O)(O)OC[C@H]2O[C@@H](n3cc(C)c(=O)[nH]c3=O)C[C@@H]2OP(=O)(O)OC[C@H]2O[C@@H](n3cc(C)c(=O)[nH]c3=O)C[C@@H]2OP(=O)(O)OC[C@H]2O[C@@H](n3ccc(N)nc3=O)[C@H](O)[C@@H]2OP(=O)(O)OC[C@H]2O[C@@H](n3cc(C)c(=O)[nH]c3=O)C[C@@H]2OP(=O)(O)O)[C@@H](COP(=O)(O)O[C@H]2C[C@H](n3cc(C)c(=O)[nH]c3=O)O[C@@H]2COP(=O)(O)O[C@H]2C[C@H](n3cc(C)c(=O)[nH]c3=O)O[C@@H]2COP(=O)(O)O[C@H]2C[C@H](n3cc(C)c(=O)[nH]c3=O)O[C@@H]2COP(=O)(O)O[C@H]2[C@@H](O)[C@H](n3ccc(N)nc3=O)O[C@@H]2CO)O1`, the result in the assay on Nucleic Acid [2] and in the assay with Nucleic Acid [3] was inactive.

As for `CSCCc1nc(N)nc2c1ncn2C[C@H]1C[C@H](OP(=O)(O)OC[C@H]2O[C@@H](n3cc(C)c(=O)[nH]c3=O)C[C@@H]2OP(=O)(O)OC[C@H]2O[C@@H](n3cc(C)c(=O)[nH]c3=O)C[C@@H]2OP(=O)(O)OC[C@H]2O[C@@H](n3ccc(N)nc3=O)[C@H](O)[C@@H]2OP(=O)(O)OC[C@H]2O[C@@H](n3cc(C)c(=O)[nH]c3=O)C[C@@H]2OP(=O)(O)OC[C@H]2O[C@@H](n3ccc(N)nc3=O)[C@H](O)[C@@H]2OP(=O)(O)OC[C@H]2O[C@@H](n3ccc(N)nc3=O)[C@H](O)[C@@H]2OP(=O)(O)OC[C@H]2O[C@@H](n3cc(C)c(=O)[nH]c3=O)C[C@@H]2OP(=O)(O)OC[C@H]2O[C@@H](n3cc(C)c(=O)[nH]c3=O)C[C@@H]2OP(=O)(O)OC[C@H]2O[C@@H](n3cc(C)c(=O)[nH]c3=O)C[C@@H]2OP(=O)(O)OC[C@H]2O[C@@H](n3ccc(N)nc3=O)[C@H](O)[C@@H]2OP(=O)(O)OC[C@H]2O[C@@H](n3cc(C)c(=O)[nH]c3=O)C[C@@H]2OP(=O)(O)O)[C@@H](COP(=O)(O)O[C@H]2C[C@H](n3cc(C)c(=O)[nH]c3=O)O[C@@H]2COP(=O)(O)O[C@H]2C[C@H](n3cc(C)c(=O)[nH]c3=O)O[C@@H]2COP(=O)(O)O[C@H]2C[C@H](n3cc(C)c(=O)[nH]c3=O)O[C@@H]2COP(=O)(O)O[C@H]2[C@@H](O)[C@H](n3ccc(N)nc3=O)O[C@@H]2CO)O1`, the result with Nucleic Acid [2] and in the assay on Nucleic Acid [3] was inactive.
